Measured values published in ChEMBL document CHEMBL1121884, “Piperazinylquinoxalines with central serotoninmimetic activity” (1981).
Activity calls are given as the source filed them. No cut-off for these calls is given here.

Legend:
[1] = biological target: T1, Serotonin (5-HT) receptor (Rattus norvegicus) (UniProt P35563+P35365+P32305+P31388+Q9JJ16+P28564+P30994+Q62758+P08909+P14842+P30940+P35364+P19327+P28565); test: (§1) Ability to elicit head twitches in rats (a serotonin mimetic response); assay type: functional; set-up: concentration or dose not given beside the values
Outline: (§2)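 Female Sprague-Dawley rats (150-250 g), compound given ip in 1% methylcellulose vehicle, dose as base weight; quantal scoring of rats showing at least one head twitch during a 2-min observation beginning 30 min after dosing; usually six rats per dose level; vehicle controls run.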

[2] = biological target: T1, Serotonin (5-HT) receptor (Rattus norvegicus); test: as §1; assay type: functional; set-up: concentration or dose not given beside the values; outline: as §2; remark: listed apart in the source
[3] = biological target: T1, Serotonin (5-HT) receptor (Rattus norvegicus); test: as §1; assay type: functional; set-up: concentration or dose not given beside the values; outline: as §2; remark: listed apart in the source
[4] = biological target: Sodium-dependent serotonin transporter (Rattus norvegicus) (UniProt P31652); test: Serotonin neuronal reuptake blocking activity was determined by the antagonism of the head twitch response induced in rats; assay type: functional; set-up: concentration or dose not given beside the values
Sequence of Sodium-dependent serotonin transporter (Rattus norvegicus) (P31652 whole entry): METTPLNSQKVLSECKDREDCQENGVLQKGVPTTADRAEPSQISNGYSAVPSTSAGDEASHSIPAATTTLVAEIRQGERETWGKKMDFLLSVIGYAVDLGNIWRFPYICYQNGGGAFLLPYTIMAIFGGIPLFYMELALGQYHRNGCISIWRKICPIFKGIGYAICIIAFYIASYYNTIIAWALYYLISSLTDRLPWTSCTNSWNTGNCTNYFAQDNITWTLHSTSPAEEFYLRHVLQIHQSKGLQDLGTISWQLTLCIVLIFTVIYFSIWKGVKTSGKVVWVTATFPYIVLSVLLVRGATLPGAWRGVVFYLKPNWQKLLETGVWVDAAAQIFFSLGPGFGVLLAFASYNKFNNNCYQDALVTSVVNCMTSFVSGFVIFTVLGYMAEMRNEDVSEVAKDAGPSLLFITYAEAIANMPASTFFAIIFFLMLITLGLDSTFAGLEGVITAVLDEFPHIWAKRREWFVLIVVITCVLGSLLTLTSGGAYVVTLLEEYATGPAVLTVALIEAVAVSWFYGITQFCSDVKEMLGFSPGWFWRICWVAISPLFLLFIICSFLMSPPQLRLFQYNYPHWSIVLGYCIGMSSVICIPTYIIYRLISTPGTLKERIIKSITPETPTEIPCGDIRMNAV
Outline: (§3)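 Female Sprague-Dawley rats (150-250 g) dosed ip with compound (1% methylcellulose vehicle, dose as base weight), then p-chloromethamphetamine 6.0 mg/kg ip 1 h later; head twitches observed 30 min after PCMA; scored as rats not twitching; usually six rats per dose; ED50 = dose antagonizing PCMA head twitch in 50% of animals, with 95% confidence limits.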

[5] = biological target: Sodium-dependent serotonin transporter (Rattus norvegicus) (UniProt P31652); test: (§4) Serotonin neuronal reuptake blocking activity was determined by the antagonism of the head twitch response induced by treatment of rats; assay type: functional; set-up: concentration or dose not given beside the values; outline: as §3
[6] = biological target: Sodium-dependent serotonin transporter (Rattus norvegicus) (UniProt P31652); test: as §4; assay type: functional; set-up: concentration or dose not given beside the values; outline: as §3; remark: listed apart in the source
Rattus norvegicus [7] = species: Rattus norvegicus; test: ED50 value expresses the inhibition of serotonin reuptake in rat.; assay type: functional; details: Rattus norvegicus; outline: as §3
Rattus norvegicus [8] = test: Ability to elicit head twitches in rats a response characteristic of a serotonin mimetic action in the central nervous system was measured after 1.0 mg/kg of ip administration; assay type: functional; details: route intraperitoneal; outline: as §2
Rattus norvegicus [9] = test: Ability to elicit head twitches in rats a response characteristic of a serotonin mimetic action in the central nervous system was measured after 3 mg/kg of ip administration; assay type: functional; details: route intraperitoneal; outline: as §2
Rattus norvegicus [10] = test: Ability to elicit head twitches in rats a response characteristic of a serotonin mimetic action in the central nervous system after 9 mg/kg of ip administration; assay type: functional; details: route intraperitoneal; outline: as §2
Rattus norvegicus [11] = test: Serotonin neuronal reuptake blocking activity was determined by the antagonism of the head twitch response induced in rats with p-chloromethamphetamine (PCMA) after 9 mg/kg of ip administration; assay type: functional; details: route intraperitoneal; outline: as §3
Rattus norvegicus [12] = test: Serotonin neuronal reuptake blocking activity was determined by the antagonism of the head twitch response induced by treatment of rats with p-chloromethamphetamine (PCMA) after 3 mg/kg of ip administration; assay type: functional; details: route intraperitoneal; outline: as §3
Rattus norvegicus [13] = test: Serotonin neuronal reuptake blocking activity was determined by the antagonism of the head twitch response induced by treatment of rats with p-chloromethamphetamine (PCMA) after 1.0 mg/kg of ip administration; assay type: functional; details: route intraperitoneal; outline: as §3
Rattus norvegicus [14] = test: Ability to elicit head twitches in rats a response characteristic of a serotonin mimetic action in the central nervous system was measured after 2 mg/kg of ip administration; assay type: functional; details: route intraperitoneal; outline: as §2
Rattus norvegicus [15] = test: Ability to elicit head twitches in rats a response characteristic of a serotonin mimetic action in the central nervous system was measured after 0.67 mg/kg of ip administration; assay type: functional; details: route intraperitoneal; outline: as §2
Rattus norvegicus [16] = test: Ability to elicit head twitches in rats a response characteristic of a serotonin mimetic action in the central nervous system after 6 mg/kg of ip administration; assay type: functional; details: route intraperitoneal; outline: as §2
Rattus norvegicus [17] = test: Serotonin neuronal reuptake blocking activity was determined by the antagonism of the head twitch response induced in rats with p-chloromethamphetamine (PCMA) after 6 mg/kg of ip administration; assay type: functional; details: route intraperitoneal; outline: as §3
Rattus norvegicus [18] = test: Serotonin neuronal reuptake blocking activity was determined by the antagonism of the head twitch response induced by treatment of rats with p-chloromethamphetamine (PCMA) after 2 mg/kg of ip administration; assay type: functional; details: route intraperitoneal; outline: as §3
Rattus norvegicus [19] = test: Serotonin neuronal reuptake blocking activity was determined by the antagonism of the head twitch response induced by treatment of rats with p-chloromethamphetamine (PCMA) after 0.67 mg/kg of ip administration; assay type: functional; details: route intraperitoneal; outline: as §3
Rattus norvegicus [20] = test: Ability to elicit head twitches in rats a response characteristic of a serotonin mimetic action in the central nervous system after 40 mg/kg of ip administration; Animals succumbed; assay type: functional, organism-based; set-up: dose 40 mg/kg; outline: as §2
Rattus norvegicus [21] = test: Ability to elicit head twitches in rats a response characteristic of a serotonin mimetic action in the central nervous system was measured after 1 mg/kg of ip administration; assay type: functional; details: route intraperitoneal; outline: as §2
Rattus norvegicus [22] = test: Ability to elicit head twitches in rats a response characteristic of a serotonin mimetic action in the central nervous system was measured after 1.2 mg/kg of ip administration; assay type: functional; details: route intraperitoneal; outline: as §2
Rattus norvegicus [23] = test: Ability to elicit head twitches in rats a response characteristic of a serotonin mimetic action in the central nervous system was measured after 5 mg/kg of ip administration; assay type: functional; details: route intraperitoneal; outline: as §2
Rattus norvegicus [24] = test: Ability to elicit head twitches in rats a response characteristic of a serotonin mimetic action in the central nervous system after 20 mg/kg of ip administration; assay type: functional; details: route intraperitoneal; outline: as §2
Rattus norvegicus [25] = test: Serotonin neuronal reuptake blocking activity was determined by the antagonism of the head twitch response induced in rats with p-chloromethamphetamine (PCMA) after 40 mg/kg of ip administration; Animals succumbed; assay type: functional, organism-based; set-up: dose 40 mg/kg; outline: as §3

Row | Compound | Activity [1] | Activity [2] | Activity [3] | PCMA antagonism [4] | PCMA antagonism [5] | PCMA antagonism [6] | other results
1 | COc1cccc2nc(N3CCNCC3)cnc12 | 2 | 1 | 3 | 2 | 1 | 0 | 
2 | Cl.Clc1ccc2nc(N3CCNCC3)cnc2c1 | 0 | 1 | 2 | 6 | 6 | 4 | ED50 (Rattus norvegicus [7]): 0.5 mg/kg
3 | Nc1nc2ccccc2nc1N1CCNCC1 | 3 | 2 | 6 | 0 | 1 | 1 | 
4 | Cn1c(=O)c(N2CCNCC2)nc2ccccc21 |  |  |  |  |  |  | Activity (Rattus norvegicus [8]): 1; Activity (Rattus norvegicus [9]): 3; Activity (Rattus norvegicus [10]): 5; PCMA antagonism (Rattus norvegicus [11]): 0; PCMA antagonism (Rattus norvegicus [12]): 2; PCMA antagonism (Rattus norvegicus [13]): 1
5 | O=C(O)C1CN(c2cnc3ccccc3n2)CCN1 (configuration not stated) | 1 | 2 | 0 | 0 | 0 | 0 | 
6 | [O-][n+]1cc(N2CCNCC2)nc2ccccc21 | 6 | 6 |  |  |  |  | 
7 | Brc1ccc2nc(N3CCNCC3)cnc2c1.Cl |  |  |  |  |  |  | Activity (Rattus norvegicus [14]): 4; Activity (Rattus norvegicus [15]): 0; Activity (Rattus norvegicus [16]): 2; PCMA antagonism (Rattus norvegicus [17]): 2; PCMA antagonism (Rattus norvegicus [18]): 3; PCMA antagonism (Rattus norvegicus [19]): 2
8 | O=[N+]([O-])c1ccc2nc(N3CCNCC3)cnc2c1 | 2 | 4 | 2 | 5 | 6 | 5 | 
9 | COc1ccc2nc(N3CCNCC3)cnc2c1 | 1 | 1 |  |  | 5 | 3 | Activity (Rattus norvegicus [20]): Active
10 | CC(=O)N1CCN(c2cnc3cc(Cl)ccc3n2)CC1 | 2 | 2 | 1 | 0 | 1 | 0 | 
11 | Cl.ON1CCN(c2cnc3ccccc3n2)CC1 |  |  |  |  |  |  | Activity (Rattus norvegicus [9]): 2; Activity (Rattus norvegicus [21]): 2; Activity (Rattus norvegicus [10]): 4
12 | Cl.Clc1nc2ccccc2nc1N1CCNCC1 |  |  |  |  |  |  | Activity (Rattus norvegicus [22]): 2; Activity (Rattus norvegicus [23]): 3; Activity (Rattus norvegicus [24]): 1
13 | CN(C)CCn1c(=O)c(N2CCNCC2)nc2ccccc21 | 0 | 1 | 1 | 0 | 0 | 2 | 
14 | Fc1cccc2ncc(N3CCNCC3)nc12 | 6 | 1 |  |  | 1 | 0 | Activity (Rattus norvegicus [20]): Active; PCMA antagonism (Rattus norvegicus [25]): Active
15 | Fc1cccc2nc(N3CCNCC3)cnc12 | 6 | 6 |  |  |  |  | 
16 | Clc1ccc2ncc(N3CCNCC3)nc2c1 |  |  |  |  |  |  | Activity (Rattus norvegicus [8]): 0; Activity (Rattus norvegicus [9]): 1; Activity (Rattus norvegicus [10]): 3; PCMA antagonism (Rattus norvegicus [11]): 5; PCMA antagonism (Rattus norvegicus [12]): 3; PCMA antagonism (Rattus norvegicus [13]): 1
